Assay results from ChEMBL document CHEMBL4359872, “Identification of potent triazolylpyridine nicotinamide phosphoribosyltransferase (NAMPT) inhibitors bearing a 1,2,3-triazole tail group” (Eur J Med Chem, 2019).
In brackets after ≈: the same amount, converted by molar mass. Activity calls are given as the source filed them. The calls are words filed in the database; no cut-off is given here.

What was measured:
[1] = Half-life in BALB/c mouse at 10 mg/kg, iv administered as single dose measured after 24 hrs by LC-ESI/MS analysis; format: ADME, organism-based; conditions: in vivo
Method in brief: (§1)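 Mice given a single 10 mg/kg i.v. injection; serial blood sampling, then half-life, clearance and volume of distribution derived.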

[2] = Toxicity in Crl:CD Sprague-Dawley rat retina at 100 mg/kg, ip administered once daily for 5 days by hematoxylin and eosin staining based microscopic analysis; format: organism-based; conditions: in vivo, 120 h
[3] = Cytotoxicity against human SH-SY5Y cells assessed as cell viability at 1 uM measured after 48 hrs by MTT assay relative to control; format: cell-based; conditions: read-out: Activity
[4] = Toxicity in Crl:CD Sprague-Dawley rat heart assessed as increase in cardiomyocytes cytoplasmic vacuolation at 100 mg/kg, ip administered once daily for 5 days by hematoxylin and eosin staining based microscopic analysis; format: organism-based; conditions: in vivo, 120 h
[5] = Clearance in BALB/c mouse at 10 mg/kg, iv administered as single dose measured after 24 hrs by LC-ESI/MS analysis; format: ADME, organism-based; conditions: in vivo; method in brief: as §1
[6] = system: 4T1; assay: Antitumor activity against mouse 4T1 cells implanted in BALB/c mouse assessed as reduction in tumor weight at 10 mg/kg, ip bid for 12 days; format: functional, organism-based
Method in brief: (§2)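 Tumour cells implanted in the mammary gland. Dosing began at day 14, once tumours were palpable, after randomization into vehicle and treated groups of 4 mice each. Compound given intraperitoneally at 10 mg/kg twice a day for 12 consecutive days. Data are means of two independent experiments.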

[7] = system: Lymphocyte; assay: Genotoxicity in human primary lymphocytes up to 1 mM in presence of S9 fraction by GreenScreen assay; format: toxicity, cell-based
[8] = Permeability across apical side to basolateral side in human Caco2 cells at 30 uM after 4 hrs by HPLC analysis; format: ADME, cell-based; conditions: caco-2, 4 h
Method in brief: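 Caco-2 monolayer used to measure apical-to-basal transfer, reported as % permeability and Papp. Terbutaline served as the positive control; n = 3.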

[9] = system: 4T1; assay: Antitumor activity against mouse 4T1 cells implanted in BALB/c mouse assessed as reduction in tumour volume at 10 mg/kg, ip bid for 12 days by vernier caliper method; format: functional, organism-based; method in brief: as §2
[10] = system: 4T1; assay: Antitumor activity against mouse 4T1 cells implanted in Balb/c mouse mouse assessed as inhibition of tumor metastasis at 10 mg/kg, ip bid for 12 days measured post last dose by crystal violet staining based thioguanine clonogenic assay; format: functional, organism-based; method in brief: as §2
[11] = system: TK6; assay: Genotoxicity in human TK6 up to 1 mM in presence of S9 fraction by GreenScreen assay; format: toxicity, cell-based
[12] = biological target: Nicotinamide phosphoribosyltransferase (Mus musculus, UniProt Q99KQ4); assay: Inhibition of recombinant mouse wild-type NAMPT expressed in bacterial expression system using PRPP as substrate in presence of mouse NMNAT-3 measured for 1 hr by fluorescence assay
Sequence of Nicotinamide phosphoribosyltransferase (Q99KQ4 whole entry): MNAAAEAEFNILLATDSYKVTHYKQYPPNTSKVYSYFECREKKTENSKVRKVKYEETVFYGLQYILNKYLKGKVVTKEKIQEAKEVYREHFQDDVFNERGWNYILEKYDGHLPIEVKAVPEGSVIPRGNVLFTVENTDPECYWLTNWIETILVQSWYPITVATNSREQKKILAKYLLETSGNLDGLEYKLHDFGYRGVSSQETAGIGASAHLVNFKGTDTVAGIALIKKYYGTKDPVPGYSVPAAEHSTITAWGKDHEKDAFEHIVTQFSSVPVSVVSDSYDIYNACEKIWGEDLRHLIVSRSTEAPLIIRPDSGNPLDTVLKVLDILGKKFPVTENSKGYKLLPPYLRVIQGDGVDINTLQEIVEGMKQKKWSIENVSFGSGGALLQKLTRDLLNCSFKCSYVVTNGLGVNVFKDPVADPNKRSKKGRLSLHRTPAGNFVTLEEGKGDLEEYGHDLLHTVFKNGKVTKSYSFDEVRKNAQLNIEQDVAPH
Method in brief: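 In vitro NAMPT enzymatic assay run as concentration-response curves, with IC50 derived from the curves. Mean ± SD of three independent experiments (n = 6).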

[13] = system: SH-SY5Y; assay: Cytotoxicity against human SH-SY5Y cells measured after 48 hrs by MTT assay; format: cell-based
[14] = Thermodynamic solubility of compound in water after 24 hrs by LC-UV based shake flask method; format: physicochemical; conditions: buffer
Method in brief: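 Thermodynamic water solubility measured by saturation shake flask, with the concentration of the saturated solution reported.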

[15] = AUC in BALB/c mouse at 10 mg/kg, iv administered as single dose measured after 24 hrs by LC-ESI/MS analysis; format: ADME, organism-based; parameters: time < 24 hr, dose 10 mg/kg, route intravenous; conditions: in vivo; method in brief: as §1
[16] = system: TK6; assay: Genotoxicity in human TK6 cells assessed as induction of DNA damage up to 500 uM by GreenScreen assay; format: toxicity, cell-based
[17] = Kinetic aqueous solubility of the compound in 80:20 PBS/acetonitrile solution at 200 to 500 uM by HTS assay; format: physicochemical; conditions: read-out: Kinetic_solubility
[18] = system: Lymphocyte; assay: Genotoxicity in human primary lymphocytes assessed as induction of DNA damage up to 500 uM by GreenScreen assay; format: toxicity, cell-based
[19] = Toxicity in Crl:CD Sprague-Dawley rat heart assessed as hypereosinophilia at 100 mg/kg, ip administered once daily for 5 days by hematoxylin and eosin staining based microscopic analysis; format: organism-based; conditions: in vivo, 120 h
[20] = Volume of distribution in BALB/c mouse at 10 mg/kg, iv administered as single dose measured after 24 hrs by LC-ESI/MS analysis; format: ADME, organism-based; conditions: in vivo; method in brief: as §1
[21] = Toxicity in Crl:CD Sprague-Dawley rat heart assessed as interstitial expansion at 100 mg/kg, ip administered once daily for 5 days by hematoxylin and eosin staining based microscopic analysis; format: organism-based; conditions: in vivo, 120 h
[22] = Metabolic stability in human liver microsomes assessed as parent compound remaining at 50 uM […] for 60 mins by LC-ESI/MS analysis; format: ADME, Microsome; conditions: read-out: Stability
[23] = Metabolic stability in Wistar Han rat liver microsomes assessed as parent compound remaining at 50 uM […] for 60 mins by LC-ESI/MS analysis; format: ADME, Microsome; conditions: read-out: Stability
[24] = biological target: Nicotinamide phosphoribosyltransferase (Homo sapiens) (UniProt P43490); assay: Inhibition of NAMPT in human SH-SY5Y cells assessed as reduction in NAD levels at 100 nM measured after 16 hrs by diaphorase and resazurin dye based fluorescence assay relative to control; format: cell-based
Sequence of Nicotinamide phosphoribosyltransferase (Homo sapiens) (P43490 whole entry, looked up): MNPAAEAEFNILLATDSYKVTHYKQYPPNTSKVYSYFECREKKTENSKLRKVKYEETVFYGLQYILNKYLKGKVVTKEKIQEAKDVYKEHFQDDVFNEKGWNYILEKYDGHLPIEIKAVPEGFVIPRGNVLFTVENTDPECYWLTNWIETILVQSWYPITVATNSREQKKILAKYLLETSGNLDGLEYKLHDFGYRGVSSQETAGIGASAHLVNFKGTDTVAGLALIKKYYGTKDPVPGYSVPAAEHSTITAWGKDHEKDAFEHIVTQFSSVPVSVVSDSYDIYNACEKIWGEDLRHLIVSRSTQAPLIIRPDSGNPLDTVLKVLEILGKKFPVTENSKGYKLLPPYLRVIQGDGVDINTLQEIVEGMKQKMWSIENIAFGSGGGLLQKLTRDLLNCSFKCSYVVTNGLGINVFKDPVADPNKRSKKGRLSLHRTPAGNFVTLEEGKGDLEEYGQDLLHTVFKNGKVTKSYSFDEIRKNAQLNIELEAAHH
Method in brief: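 SH-SY5Y cells treated at 100 nM for 16 h, then NAD level reduction measured as % of control. Mean ± SD of two independent experiments (n = 6).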

[25] = Selectivity ratio of EC50 for cytotoxicity against human SH-SY5Y cells to IC50 for recombinant mouse wild-type NAMPT expressed in bacterial expression system; format: cell-based
[26] = Toxicity in Crl:CD Sprague-Dawley rat heart assessed as interstitial expansion at 200 mg/kg, po administered once daily for 5 days via gavage by hematoxylin and eosin staining based microscopic analysis; format: organism-based; conditions: in vivo, 120 h
[27] = Toxicity in Crl:CD Sprague-Dawley rat retina at 200 mg/kg, po administered once daily for 5 days via gavage by hematoxylin and eosin staining based microscopic analysis; format: organism-based; conditions: in vivo, 120 h
[28] = Half-life in human; format: ADME
[29] = Toxicity in Crl:CD Sprague-Dawley rat heart assessed as hypereosinophilia at 200 mg/kg, po administered once daily via gavage for 5 days by hematoxylin and eosin staining based microscopic analysis; format: organism-based; conditions: in vivo, 120 h
[30] = Toxicity in Crl:CD Sprague-Dawley rat heart assessed as increase in cardiomyocytes cytoplasmic vacuolation at 200 mg/kg, po administered once daily for 5 days via gavage by hematoxylin and eosin staining based microscopic analysis; format: organism-based; conditions: in vivo, 120 h

| permeability [8] | IC50 [12] | solubility kinetic [17] | Compound | viability at 48 h, 1 µM [3] | Activity [6] | Activity [9] | inhibition [10] | EC50 [13] | further results |
| --- | --- | --- | --- | --- | --- | --- | --- | --- | --- |
| 10.6% | 3.4 nM | 200 to 500 µM (≈ 86.1 to 215 µg/mL) | O=C(NCCCCCCCn1cc(-c2cccnc2)nn1)c1ccccc1-n1ccnn1 | 10.5% | Active | Active | Active | 35.4 nM | half-life [1]: 3.51 h; Activity [2]: Non-Toxic; Activity [4]: Non-Toxic; clearance [5]: 103 mL/min/kg; Activity [7]: Non-Toxic; Activity [11]: Non-Toxic; Therm_solubility [14]: Soluble; AUC at 24 h [15]: 1620 ng·h/mL; Activity [16]: Non-Toxic; Activity [18]: Non-Toxic; Activity [19]: Non-Toxic; Vd [20]: 31.3 L/kg; Activity [21]: Non-Toxic; remaining at 1 h, 50 µM [22]: 94%; remaining at 1 h, 50 µM [23]: 70% |
| < 1% | 41.8 nM | 200 to 500 µM (≈ 109 to 272 µg/mL) | O=C(NCCCCCCCn1cc(-c2cccnc2)nn1)c1ccccc1-n1cc(CN2CCC(O)CC2)nn1 | 91.7% |  |  |  | > 10000 nM | inhibition [24]: 30%; Selectivity ratio [25]: 200 |
|  | 20.6 nM | 200 to 500 µM (≈ 120 to 300 µg/mL) | CCOC(=O)C1CCN(Cc2cn(-c3ccccc3C(=O)NCCCCCCCn3cc(-c4cccnc4)nn3)nn2)CC1 | 14.1% |  |  |  | 61.5 nM |  |
|  |  |  | N#CN=C(NCCCCCCOc1ccc(Cl)cc1)Nc1ccncc1 [CHS-828] |  | Active | Active | Active |  | Activity [26]: Non-Toxic; Activity [27]: Non-Toxic; half-life [28]: 2.1 h; Activity [29]: Non-Toxic; Activity [30]: Non-Toxic |
|  | 49.6 nM | 200 to 500 µM (≈ 106 to 265 µg/mL) | O=C(NCCCCCCCn1cc(-c2cccnc2)nn1)c1ccccc1-n1cc(CN2CCOCC2)nn1 | 30% |  |  |  | > 500 nM |  |
|  | > 500 nM |  | O=C(O)c1ccc(-c2ccccc2C(=O)NCCCCCCCn2cc(-c3cccnc3)nn2)cc1 | 22.5% |  |  |  | 224 nM |  |
